Data set [1] addresses T1, PSMA (Homo sapiens, UniProt Q04609). The following applies: for comparison; cited from earlier work.
Data set [2] concerns the target T1, PSMA. In words: PSMA inhibition assay. The format is biochemical. As to conditions: LNCaP cell lysates, 4 μM NAAG. The procedure, abridged:
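PSMA source: LNCaP cell lysate. Test compound (0.01 nM–100 μM) incubated with 4 μM NAAG, 37 °C, 2 h. Released glutamate detected with Amplex Red glutamic acid working solution, 37 °C, 60 min; fluorescence ex 490/em 642 nm. IC50 from semilog inhibition curves, then Ki by Cheng–Prusoff. Triplicates; whole inhibition study repeated at least once.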

Data set [3] can be described thus: Octanol-water partition coefficient. In kind it is physicochemical. As to conditions: pH 7.4.
In the next data set the test system is kidneys. Kind of data set: Radiation dosimetry. The format is in vivo, NOD-SCID mice.
Data set [4] has as its system PSMA^+ PC3 PIP and PSMA^− PC3 flu xenografts. Kind of data set: Small animal PET imaging. In kind it is in vivo, NOD-SCID mice. The procedure, abridged: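 Male NOD-SCID mice given 1 × 106 PSMA+ PC3 PIP and PSMA− PC3 flu cells s.c. in opposite flanks, cells trypsinized at 80–90% confluence into HBSS. Imaged at 3–5 mm tumors after i.v. 0.36 mCi (13.3 MBq) radiotracer in 0.2 mL PBS under isoflurane/oxygen. PET/CT at 30, 60, 120 min; 10 min per bed, 20 min total; 250–700 keV; FORE/2D-OSEM, decay/dead-time/scatter corrected.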

The structures appear in SMILES notation. Like-named read-outs stand apart in the source and are kept apart here.

Consider 4 compounds from article PMC5516890 (Bioconjugate chemistry, 2016).

Usually Ki stands for a measure of affinity in units of concentration, obtained from inhibition or displacement. For orientation: logP means a log measure of how a compound divides between an organic and an aqueous phase.

T1 sequence (Q04609 whole entry): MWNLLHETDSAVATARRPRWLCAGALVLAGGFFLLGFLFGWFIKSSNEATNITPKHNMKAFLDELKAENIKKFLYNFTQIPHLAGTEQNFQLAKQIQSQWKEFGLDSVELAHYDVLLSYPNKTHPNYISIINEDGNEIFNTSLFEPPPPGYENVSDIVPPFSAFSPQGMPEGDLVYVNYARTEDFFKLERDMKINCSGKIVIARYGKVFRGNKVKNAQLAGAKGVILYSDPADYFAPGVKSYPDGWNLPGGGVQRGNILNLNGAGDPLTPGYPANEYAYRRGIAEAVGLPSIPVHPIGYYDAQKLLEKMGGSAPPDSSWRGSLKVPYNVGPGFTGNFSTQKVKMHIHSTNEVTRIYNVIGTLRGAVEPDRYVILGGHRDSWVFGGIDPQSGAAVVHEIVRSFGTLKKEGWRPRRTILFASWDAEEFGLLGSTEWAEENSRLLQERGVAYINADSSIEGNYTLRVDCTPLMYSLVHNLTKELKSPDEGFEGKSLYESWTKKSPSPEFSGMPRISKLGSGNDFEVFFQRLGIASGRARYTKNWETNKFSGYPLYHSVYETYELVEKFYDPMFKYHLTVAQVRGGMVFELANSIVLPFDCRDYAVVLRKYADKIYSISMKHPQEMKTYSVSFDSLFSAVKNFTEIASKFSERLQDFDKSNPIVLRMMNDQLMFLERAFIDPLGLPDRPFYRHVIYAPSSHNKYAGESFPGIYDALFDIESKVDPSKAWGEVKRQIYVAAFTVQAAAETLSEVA

As to `O=C(O)CCC(NC(=O)NC(CCCCNC(=O)c1ccc(F)cc1)C(=O)O)C(=O)O` (stereo not shown) [DCFBzL], the Ki at PSMA [1] was 0.19 nM.
Regarding `O=C(O)CCC(NC(=O)NC(CCCCNC(=O)CCc1cn(CCF)nn1)C(=O)O)C(=O)O` (stereo not shown) [YC-88, 2-[3-(1-Carboxy-5-{3-[1-(2-fluoroethyl)-1 H-1,2,3-tria-zol-yl]propanamido}pentyl)ureido]pentanedioic Acid], the Ki is 12.9 nM on PSMA [2] (37 °C, 2 h, Cheng–Prusoff conversion) and 8.7 to 19.1 nM on PSMA [2] (read-out: Ki 95% confidence intervals).
On to `O=C(O)CCC(NC(=O)NC(CCCCNC(=O)c1ccc([18F])nc1)C(=O)O)C(=O)O` (stereo not shown) [[^18F]DCFPyL, 2-(3-{1-carboxy-5-[(6-[^18F]fluoropyridine-3-carbonyl)-amino]-pentyl}-ureido)-pentanedioic acid, reference compound], for which, in data set [3], the logP is -3.27. In the data set with kidneys (male, NOD-SCID, mouse, in vivo), this compound showed an AUC of 340.74 % ID/g-h and a biological half-life of 1.20 h.
`O=C(O)CCC(NC(=O)NC(CCCCNC(=O)CCc1cn(CC[18F])nn1)C(=O)O)C(=O)O` (stereo not shown) [[^18F]YC-88, 2-[3-(1-carboxy-5-{3-[1-(2-[^18F]fluoroethyl)-1H-1,2,3-triazol-yl]propanamido}pentyl)ureido]-pentanedioic acid] returned a logP in data set [3] (1-octanol and PBS) of −3.91. In the data set with kidneys (kidneys), the AUC was found to be 70.7 % ID/g-h; the “AUC ratio (agent/YC-88)” value worked out at 1; the “kidney absorbed dose, decrease compared to [^18F]DCFPyL” value is on record as around 5 fold. For the same compound, the biological half-life in the data set with kidneys (kidneys, single exponential fit of % ID/g data) is 1.52 h. Besides, the “uptake in normal tissues on PET images” value in data set [4] (30, 60, 120 min postinjection) is “extremely low uptake”. The “PSMA^+ PC3 PIP tumor uptake on PET images” value in data set [4] (as early as 30 min postinjection, 0.36 mCi i.v.) is given as “Intense”.
